Measurements published in ChEMBL document CHEMBL3351532, “In vitro antiplasmodial and cytotoxic activities of asymmetrical pyridinium derivatives” (Eur J Med Chem, 2014).

What was measured:
Plasmodium falciparum = assay: Antiplasmodial activity against Plasmodium falciparum 3D7 infected in human erythrocytes assessed as parasite growth inhibition after 72 hrs by SYBR Green I dye based fluorescence assay; format: functional, organism-based; conditions: 3D7, 72 h
Method in brief: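 P. falciparum 3D7, sorbitol-synchronized, in O+ human erythrocytes at 5% hematocrit and 0.5% parasitemia. Medium: RPMI 1640 with 2% human serum, 0.5% Albumax II and 0.2% NaHCO3, at 37 °C in 5% CO2. Triplicate serial dilutions, 0.001% final DMSO, 80 nM chloroquine as positive control, 72 h. SYBR Green I lysis for 1 h in the dark (ex 485/em 530 nm). IC50 by nonlinear regression of counts against log concentration.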

[1] = Cytotoxicity against rat L6 cells after 72 hrs by alamar blue assay; format: cell-based
Method in brief: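 Rat L6 skeletal myoblasts plated at 50,000 cells/well in RPMI 1640 with L-glutamine and 10% FBS, left to adhere 3 h, then exposed to serial dilutions for 72 h. Alamar Blue added for 2 h at 37 °C, fluorescence read at ex 536/em 588 nm. TC50 taken as the concentration halving fluorescence relative to inhibitor-free wells.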

[2] = Selectivity index, ratio of CC50 for rat L6 cells to IC50 for Plasmodium falciparum 3D7; format: functional

Compound	IC50 (Plasmodium falciparum) [µM]	CC50 at 72 h [1] [mg/L]	Ratio CC50/IC50 [2]
CN(C)c1cc[n+](Cc2ccc(Cn3cnc4c(N)ncnc43)cc2)cc1	14.3		
Nc1ncnc2c1ncn2Cc1ccc(C[n+]2ccc(N3CCCC3)cc2)cc1	6.43		
CN(C)c1cc[n+](Cc2ccc(-c3ccc(Cn4cnc5c(N)ncnc54)cc3)cc2)cc1	4.84		
Nc1ncnc2c1ncn2Cc1ccc(-c2ccc(C[n+]3ccc(N4CCCC4)cc3)cc2)cc1	0.191		
CN(C)c1cc[n+](Cc2ccc(CCc3ccc(Cn4cnc5c(N)ncnc54)cc3)cc2)cc1	0.191		
Nc1ncnc2c1ncn2Cc1ccc(CCc2ccc(C[n+]3ccc(N4CCCC4)cc3)cc2)cc1	0.093		
CN(C)c1cc[n+](Cc2ccc(CCCCc3ccc(Cn4cnc5c(N)ncnc54)cc3)cc2)cc1	0.162		
Nc1ncnc2c1ncn2Cc1ccc(CCCCc2ccc(C[n+]3ccc(N4CCCC4)cc3)cc2)cc1	0.46		
CN(C)c1cc[n+](Cc2ccc(Cn3cnc(N)c4ncnc3-4)cc2)cc1	> 22.7		
CN(C)c1cc[n+](Cc2ccc(-c3ccc(Cn4cnc(N)c5ncnc4-5)cc3)cc2)cc1	0.949		
Nc1ncn(Cc2ccc(CCc3ccc(C[n+]4ccc(N5CCCC5)cc4)cc3)cc2)c2ncnc1-2	0.21		
CN(C)c1cc[n+](Cc2ccc(CCCCc3ccc(Cn4cnc(N)c5ncnc4-5)cc3)cc2)cc1	0.93		
Nc1ncn(Cc2ccc(CCCCc3ccc(C[n+]4ccc(N5CCCC5)cc4)cc3)cc2)c2ncnc1-2	0.084		
CN(C)c1cc[n+](Cc2ccc(C[n+]3ccc(N4CCCC4)cc3)cc2)cc1	0.094		
CN(C)c1cc[n+](Cc2ccc(-c3ccc(C[n+]4ccc(N5CCCC5)cc4)cc3)cc2)cc1.[Br-].[Br-]	0.003	5.1	3187.5
CN(C)c1cc[n+](Cc2ccc(CCc3ccc(C[n+]4ccc(N5CCCC5)cc4)cc3)cc2)cc1.[Br-].[Br-]	0.003	0.123	58.6
CN(C)c1cc[n+](Cc2ccc(CCCCc3ccc(C[n+]4ccc(N5CCCC5)cc4)cc3)cc2)cc1.[Br-].[Br-]	0.002	0.012	8.6

Compound	IC50 (Plasmodium falciparum) [µM]	CC50 at 72 h [1] [mg/L]	Ratio CC50/IC50 [2]
CN(c1ccc(Cl)cc1)c1cc[n+](Cc2ccc(C[n+]3ccc(N4CCCC4)cc3)cc2)cc1	0.092		
CN(c1ccc(Cl)cc1)c1cc[n+](Cc2ccc(-c3ccc(C[n+]4ccc(N5CCCC5)cc4)cc3)cc2)cc1	0.038		
CN(c1ccc(Cl)cc1)c1cc[n+](Cc2ccc(CCc3ccc(C[n+]4ccc(N5CCCC5)cc4)cc3)cc2)cc1	0.031		
CN(c1ccc(Cl)cc1)c1cc[n+](Cc2ccc(CCCCc3ccc(C[n+]4ccc(N5CCCC5)cc4)cc3)cc2)cc1	0.037		
CN(C)c1cc[n+](Cc2ccc(C[n+]3ccc(N(C)c4ccc(Cl)cc4)cc3)cc2)cc1	0.066		
CN(C)c1cc[n+](Cc2ccc(-c3ccc(C[n+]4ccc(N(C)c5ccc(Cl)cc5)cc4)cc3)cc2)cc1.[Br-].[Br-]	0.007	0.122	24.4
CN(C)c1cc[n+](Cc2ccc(CCc3ccc(C[n+]4ccc(N(C)c5ccc(Cl)cc5)cc4)cc3)cc2)cc1.[Br-].[Br-]	0.005	0.1	28.6
CN(C)c1cc[n+](Cc2ccc(CCCCc3ccc(C[n+]4ccc(N(C)c5ccc(Cl)cc5)cc4)cc3)cc2)cc1	0.045		
CN(C)c1cc[n+](Cc2ccc(Cn3cnc4c(SCc5ccccc5)ncnc43)cc2)cc1	0.122		
c1ccc(CSc2ncnc3c2ncn3Cc2ccc(C[n+]3ccc(N4CCCC4)cc3)cc2)cc1	0.411		
CN(C)c1cc[n+](Cc2ccc(-c3ccc(Cn4cnc5c(SCc6ccccc6)ncnc54)cc3)cc2)cc1	3.22		
c1ccc(CSc2ncnc3c2ncn3Cc2ccc(-c3ccc(C[n+]4ccc(N5CCCC5)cc4)cc3)cc2)cc1	0.119		
CN(C)c1cc[n+](Cc2ccc(CCc3ccc(Cn4cnc5c(SCc6ccccc6)ncnc54)cc3)cc2)cc1	0.092		
c1ccc(CSc2ncnc3c2ncn3Cc2ccc(CCc3ccc(C[n+]4ccc(N5CCCC5)cc4)cc3)cc2)cc1	0.149		
CN(C)c1cc[n+](Cc2ccc(CCCCc3ccc(Cn4cnc5c(SCc6ccccc6)ncnc54)cc3)cc2)cc1	0.5		
c1ccc(CSc2ncnc3c2ncn3Cc2ccc(CCCCc3ccc(C[n+]4ccc(N5CCCC5)cc4)cc3)cc2)cc1	0.054		
